Results as given in paper PMC6916429 (ACS infectious diseases, 2019).
“And” between values parts separate entries of the source, which are not always exact repeats. Equal values may be shown once.

T1: S. aureus ClpP (caseinolytic protease) (S. aureus NCTC 8325), Q2G036
T1 chain: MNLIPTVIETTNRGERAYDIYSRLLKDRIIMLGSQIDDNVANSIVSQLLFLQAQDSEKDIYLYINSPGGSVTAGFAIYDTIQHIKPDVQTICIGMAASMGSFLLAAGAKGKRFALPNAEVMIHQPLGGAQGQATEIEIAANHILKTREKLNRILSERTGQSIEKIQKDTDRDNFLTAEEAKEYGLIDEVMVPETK


What was measured:
[1] = system: S. aureus biofilms (UAMS-1); assay: Biofilm killing assay; format: cell-based; settings: 10 times the MIC, 24 hours, compared with the control
Summary of the method: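 Overnight stationary UAMS-1 culture diluted 1:20 in BHI broth and grown 24 h at 37 °C in tissue-culture-treated 96-well plates. Wells PBS-washed twice, then exposed to test compound in fresh medium for 24 h. Washed again, biofilms disrupted by sonication in PBS, serially diluted, and spotted on BHI agar overnight at 37 °C for cfu counts. One-way ANOVA with Dunnett's test.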

[2] = molecular target: T1, S. aureus ClpP (caseinolytic protease) …; assay: crystal structure; settings: remark: other sources report otherwise
[3] = molecular target: T1, S. aureus ClpP (caseinolytic protease) …; assay: AUC; settings: remark: other sources report otherwise

Row | stoichiometry N [2] | stoichiometry N [3] | Molecule | reduction in growth of mature S. aureus biofilms [1]
1 | – | – | CO[C@H]1/C=C/O[C@@]2(C)Oc3c(C)c(O)c4c(O)c(c(/C=N/N5CCN(C)CC5)c(O)c4c3C2=O)NC(=O)/C(C)=C\C=C\[C@H](C)[C@H](O)[C@@H](C)[C@@H](O)[C@@H](C)[C@H](OC(C)=O)[C@@H]1C [rifampin] | limited reduction
2 | 14 | 14 and 7 | S. aureus ClpP (caseinolytic protease), Q2G036 1-195 (enzyme) MNLIPTVIETTNRGERAYDIYSRLLKDRIIMLGSQIDDNVANSIVSQLLFLQAQDSEKDIYLYINSPGGSVTAGFAIYDTIQHIKPDVQTICIGMAASMGSFLLAAGAKGKRFALPNAEVMIHQPLGGAQGQATEIEIAANHILKTREKLNRILSERTGQSIEKIQKDTDRDNFLTAEEAKEYGLIDEVMVPETK | –
